# According to ChEMBL document CHEMBL1138318, “Synthesis and evaluation of the antiproliferative activities of derivatives of carboxyalkyl isoflavones linked to N-t-Boc-hexylenediamine” (J Med Chem, 2007):
# Columns and labels:
# A2780 [1] = test: Inhibition of DNA synthesis in human A2780 cells assessed as ratio of treated to untreated control at 3 uM after 48 hrs by [3H]thymidine incorporation assay; assay type: functional
# In short: (§1)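 Single-concentration screen by [3H]-thymidine incorporation into DNA. Test compounds were used at 0.3 µM in C4–2B cells and at 3 µM in 320DM, MLS, A2780, H295R and VSMC cells. Estradiol 17β was used at 30 nM throughout. Values are experimental/control DNA-synthesis ratios, given as means ± SD of 8–16 incubates from 2–4 experiments.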
# [2] = Inhibition of DNA synthesis in human H295R cells assessed as ratio of treated to untreated control at 3 uM after 48 hrs by [3H]thymidine incorporation assay; assay type: functional; in short: as §1
# [3] = Inhibition of DNA synthesis in human 320DM cells assessed as ratio of treated to untreated control at 3 uM after 48 hrs by [3H]thymidine incorporation assay; assay type: functional; in short: as §1
# LNCaP C4-2B [4] = test: Inhibition of DNA synthesis in human C4-2B cells assessed as ratio of treated to untreated control at 0.3 uM after 48 hrs by [3H]thymidine incorporation assay; assay type: functional; in short: as §1
# [5] = Inhibition of DNA synthesis in human VSMC cells assessed as ratio of treated to untreated control at 3 uM after 48 hrs by [3H]thymidine incorporation assay
# [6] = Inhibition of DNA synthesis in human MLS cells assessed as ratio of treated to untreated control at 3 uM after 48 hrs by [3H]thymidine incorporation assay; assay type: functional; in short: as §1
# [7] = Stimulation of DNA synthesis in human 320DM cells assessed as ratio of treated to untreated control at 300 nM after 48 hrs by [3H]thymidine incorporation assay; assay type: functional
# In short: (§2)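 Estradiol-driven proliferation in MLS and 320DM cells, measured by [3H]-thymidine incorporation. Cells were exposed to estradiol at 30 or 300 nM, alone or with compound (0.3 µM) or ICI 182780 (1.1 µM). Values are E/C ratios versus untreated control, given as means ± SD of 8–16 incubates from 2–4 experiments.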
# [8] = Inhibition of DNA synthesis in human VSMC cells assessed as ratio of treated to untreated control at 30 nM after 48 hrs by [3H]thymidine incorporation assay; assay type: cell-based; settings: 0.03 µM; in short: as §1
# A2780 [9] = test: Inhibition of DNA synthesis in human A2780 cells assessed as ratio of treated to untreated control at 30 nM after 48 hrs by [3H]thymidine incorporation assay; assay type: functional; in short: as §1
# [10] = Inhibition of DNA synthesis in human MLS cells assessed as ratio of treated to untreated control at 30 nM after 48 hrs by [3H]thymidine incorporation assay; assay type: functional; in short: as §1
# LNCaP C4-2B [11] = test: Inhibition of DNA synthesis in human C4-2B cells assessed as ratio of treated to untreated control at 30 nM after 48 hrs by [3H]thymidine incorporation assay; assay type: functional; in short: as §1
# [12] = Stimulation of DNA synthesis in human MLS cells assessed as ratio of treated to untreated control at 300 nM after 48 hrs by [3H]thymidine incorporation assay; assay type: functional; in short: as §2
# [13] = Inhibition of DNA synthesis in human 320DM cells assessed as ratio of treated to untreated control at 30 nM after 48 hrs by [3H]thymidine incorporation assay; assay type: functional; in short: as §1
# [14] = Inhibition of DNA synthesis in human H295R cells assessed as ratio of treated to untreated control at 30 nM after 48 hrs by [3H]thymidine incorporation assay; assay type: functional; in short: as §1
# [15] = Inhibition of 30 nM estradiol induced stimulation of DNA synthesis in human 320DM cells assessed as ratio of treated to untreated control at 1.1 uM after 48 hrs by [3H]thymidine incorporation assay; assay type: functional
# In short: (§3)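 [3H]-thymidine incorporation into DNA in human MLS ovarian or 320DM colon cancer cells; antagonist tested at 1.1 µM alone or with estradiol at 30 nM or 300 nM. Reported as ratio of experimental to control (E/C) DNA synthesis, means ± SD of 8–16 incubates from 2–4 experiments; significance flagged at p < 0.05 and p < 0.01.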
# [16] = Inhibition of 30 nM estradiol induced stimulation of DNA synthesis in human MLS cells assessed as ratio of treated to untreated control at 1.1 uM after 48 hrs by [3H]thymidine incorporation assay; assay type: functional; in short: as §3
# [17] = Inhibition of DNA synthesis in human 320DM cells assessed as ratio of treated to untreated control at 1.1 uM after 48 hrs by [3H]thymidine incorporation assay; assay type: functional; in short: as §3
# [18] = Inhibition of DNA synthesis in human MLS cells assessed as ratio of treated to untreated control at 1.1 uM after 48 hrs by [3H]thymidine incorporation assay; assay type: functional; in short: as §3
# [19] = Inhibition of 300 nM estradiol induced stimulation of DNA synthesis in human 320DM cells assessed as ratio of treated to untreated control at 1.1 uM after 48 hrs by [3H]thymidine incorporation assay; assay type: functional; in short: as §3
# [20] = Inhibition of 300 nM estradiol induced stimulation of DNA synthesis in human MLS cells assessed as ratio of treated to untreated control at 1.1 uM after 48 hrs by [3H]thymidine incorporation assay; assay type: functional; in short: as §3
smiles,measurement,setting,value
CC(C)(C)OC(=O)NCCCCCCNC(=O)CCCc1oc2cc(O)cc(O)c2c(=O)c1-c1ccc(O)cc1,Ratio,A2780 [1],1.12
same,Ratio,[2],0.6
same,Ratio,[3],0.2
same,Ratio,LNCaP C4-2B [4],0.75
same,Ratio,[5],0.78
COc1ccc(-c2c(CCCC(=O)NCCCCCCNC(=O)OC(C)(C)C)oc3cc(O)cc(O)c3c2=O)cc1,Ratio,A2780 [1],0.64
same,Ratio,[6],0.05
same,Ratio,[2],0.55
same,Ratio,[3],0.22
same,Ratio,LNCaP C4-2B [4],0.41
same,Ratio,[5],0.74
C[C@]12CC[C@@H]3c4ccc(O)cc4CC[C@H]3[C@@H]1CC[C@@H]2O [ESTRADIOL],Ratio,[7],1.87
same,Ratio,[8],0.55
same,Ratio,A2780 [9],1.42
same,Ratio,[10],2.35
same,Ratio,LNCaP C4-2B [11],2.1
same,Ratio,[12],1.7
same,Ratio,[13],2.06
same,Ratio,[14],2.1
C[C@]12CC[C@@H]3c4ccc(O)cc4C[C@@H](CCCCCCCCC[S+]([O-])CCCC(F)(F)C(F)(F)F)[C@H]3[C@@H]1CC[C@@H]2O (stereo not given in full) [FULVESTRANT],Ratio,[15],0.63
same,Ratio,[16],0.53
same,Ratio,[17],0.63
same,Ratio,[18],0.52
same,Ratio,[19],0.92
same,Ratio,[20],0.95
